Assay results: ChEMBL document CHEMBL5058577, “EUbOPEN Chemogenomics Library 2 (Multiplex)” (2022)

Test system: Fibroblast
Test: Multiplex assay against human fibroblast
Type: toxicity, cell-based
Summary of the method: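 Compound was added to live cells that had been stained at seeding with Hoechst33342, BioTracker Green Microtubule Cytoskeleton Dye, MitoTracker Red and Annexin V Alexa Fluor 680, and imaging followed on a CQ1 microscope at 37°C and 5% CO2. CellPathfinder machine-learning gating divided cells into Hoechst high-intensity objects or normal cells, normal cells into healthy, pyknosed or fragmented nuclei, and pyknosed cells into mitotic or apoptotic. Tubulin, mitochondrial-mass and membrane-permeability phenotypes are per cents of healthy-nucleus cells.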

[1] = 12 h, 1 µM, compound concentration 1 uM, replicate 1
[2] = 12 h, 1 µM, compound concentration 1 uM, replicate 2
[3] = 12 h, 10 µM, compound concentration 10 uM, replicate 1
[4] = 12 h, 10 µM, compound concentration 10 uM, replicate 2
[5] = 24 h, 1 µM, compound concentration 1 uM, replicate 1
[6] = 24 h, 1 µM, compound concentration 1 uM, replicate 2
[7] = 24 h, 10 µM, compound concentration 10 uM, replicate 1
[8] = 24 h, 10 µM, compound concentration 10 uM, replicate 2
[9] = 48 h, 1 µM, compound concentration 1 uM, replicate 1
[10] = 48 h, 1 µM, compound concentration 1 uM, replicate 2
[11] = 48 h, 10 µM, compound concentration 10 uM, replicate 1
[12] = 48 h, 10 µM, compound concentration 10 uM, replicate 2

## CN1CCC(C(=O)c2cccc(NC(=O)c3c(F)cc(F)cc3F)n2)CC1
[1]
  Population Apoptotic (%): 28%
  Population Fragmented Nuclei (%): 16%
  Population Healthy Nuclei (%): 64%
  Population Hoechst High Intensity Objects (%): 3%
  Population Membrane Permeable-Phenotype (%): 1%
  Population Mitochondria Different-Phenotype (%): 4%
  Population Mitotic Cells (%): 71%
  Population Normal (%): 96%
  Population Pyknosed Nuclei (%): 18%
  Population Tubulin-Different-Phenotype (%): 28%
  Total Cell Count: 153
[2]
  Population Apoptotic (%): 40%
  Population Fragmented Nuclei (%): 28%
  Population Healthy Nuclei (%): 53%
  Population Hoechst High Intensity Objects (%): 2%
  Population Membrane Permeable-Phenotype (%): 5%
  Population Mitochondria Different-Phenotype (%): 10%
  Population Mitotic Cells (%): 60%
  Population Normal (%): 97%
  Population Tubulin-Different-Phenotype (%): 43%
  Total Cell Count: 142
[3]
  Population Apoptotic (%): 32%
  Population Fragmented Nuclei (%): 12%
  Population Healthy Nuclei (%): 74%
  Population Hoechst High Intensity Objects (%): 4%
  Population Membrane Permeable-Phenotype (%): 1%
  Population Mitochondria Different-Phenotype (%): 7%
  Population Mitotic Cells (%): 67%
  Population Normal (%): 95%
  Population Pyknosed Nuclei (%): 13%
  Population Tubulin-Different-Phenotype (%): 42%
  Total Cell Count: 266
[4]
  Population Apoptotic (%): 36%
  Population Fragmented Nuclei (%): 23%
  Population Healthy Nuclei (%): 54%
  Population Membrane Permeable-Phenotype (%): 6%
  Population Mitochondria Different-Phenotype (%): 6%
  Population Mitotic Cells (%): 63%
  Population Pyknosed Nuclei (%): 22%
  Population Tubulin-Different-Phenotype (%): 63%
  Total Cell Count: 142
[5]
  Population Apoptotic (%): 45%
  Population Fragmented Nuclei (%): 12%
  Population Healthy Nuclei (%): 74%
  Population Hoechst High Intensity Objects (%): 1%
  Population Membrane Permeable-Phenotype (%): 0%
  Population Mitochondria Different-Phenotype (%): 2%
  Population Mitotic Cells (%): 55%
  Population Normal (%): 98%
  Population Pyknosed Nuclei (%): 12%
  Population Tubulin-Different-Phenotype (%): 21%
  Total Cell Count: 156
[6]
  Population Apoptotic (%): 40%
  Population Fragmented Nuclei (%): 34%
  Population Healthy Nuclei (%): 43%
  Population Membrane Permeable-Phenotype (%): 6%
  Population Mitochondria Different-Phenotype (%): 10%
  Population Mitotic Cells (%): 59%
  Population Pyknosed Nuclei (%): 21%
  Population Tubulin-Different-Phenotype (%): 45%
  Total Cell Count: 148
[7]
  Population Apoptotic (%): 54%
  Population Fragmented Nuclei (%): 13%
  Population Healthy Nuclei (%): 71%
  Population Hoechst High Intensity Objects (%): 3%
  Population Membrane Permeable-Phenotype (%): 0%
  Population Mitochondria Different-Phenotype (%): 6%
  Population Mitotic Cells (%): 45%
  Population Normal (%): 96%
  Population Pyknosed Nuclei (%): 14%
  Population Tubulin-Different-Phenotype (%): 37%
  Total Cell Count: 258
[8]
  Population Apoptotic (%): 37%
  Population Fragmented Nuclei (%): 30%
  Population Healthy Nuclei (%): 50%
  Population Hoechst High Intensity Objects (%): 2%
  Population Membrane Permeable-Phenotype (%): 5%
  Population Mitochondria Different-Phenotype (%): 8%
  Population Mitotic Cells (%): 62%
  Population Normal (%): 97%
  Population Pyknosed Nuclei (%): 19%
  Population Tubulin-Different-Phenotype (%): 65%
  Total Cell Count: 153
[9]
  Population Apoptotic (%): 71%
  Population Fragmented Nuclei (%): 16%
  Population Healthy Nuclei (%): 74%
  Population Hoechst High Intensity Objects (%): 3%
  Population Membrane Permeable-Phenotype (%): 0%
  Population Mitochondria Different-Phenotype (%): 1%
  Population Mitotic Cells (%): 28%
  Population Normal (%): 96%
  Population Pyknosed Nuclei (%): 8%
  Population Tubulin-Different-Phenotype (%): 25%
  Total Cell Count: 164
[10]
  Population Apoptotic (%): 56%
  Population Fragmented Nuclei (%): 42%
  Population Healthy Nuclei (%): 46%
  Population Hoechst High Intensity Objects (%): 2%
  Population Membrane Permeable-Phenotype (%): 5%
  Population Mitochondria Different-Phenotype (%): 5%
  Population Mitotic Cells (%): 43%
  Population Normal (%): 97%
  Population Pyknosed Nuclei (%): 10%
  Population Tubulin-Different-Phenotype (%): 67%
  Total Cell Count: 156
[11]
  Population Apoptotic (%): 71%
  Population Fragmented Nuclei (%): 17%
  Population Healthy Nuclei (%): 71%
  Population Hoechst High Intensity Objects (%): 5%
  Population Membrane Permeable-Phenotype (%): 0%
  Population Mitochondria Different-Phenotype (%): 7%
  Population Mitotic Cells (%): 28%
  Population Normal (%): 94%
  Population Pyknosed Nuclei (%): 10%
  Population Tubulin-Different-Phenotype (%): 40%
  Total Cell Count: 272
[12]
  Population Apoptotic (%): 54%
  Population Fragmented Nuclei (%): 36%
  Population Healthy Nuclei (%): 55%
  Population Hoechst High Intensity Objects (%): 3%
  Population Membrane Permeable-Phenotype (%): 3%
  Population Mitochondria Different-Phenotype (%): 3%
  Population Mitotic Cells (%): 45%
  Population Normal (%): 96%
  Population Pyknosed Nuclei (%): 7%
  Population Tubulin-Different-Phenotype (%): 69%
  Total Cell Count: 152
